Test results as given in ChEMBL document CHEMBL1944603, “An efficient synthesis of highly functionalized novel chromeno[4,3-b]pyrroles and indolizino[6,7-b]indoles as potent antimicrobial and antioxidant agents” (2012).
In brackets after ≈: the same amount, converted by molar mass.

Legend:
Assay type in all cases: functional
Klebsiella pneumoniae [1] = assay: Antimicrobial activity against Klebsiella pneumoniae at 100 ug/ml by agar diffusion assay
Procedure, shortened: (§1)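 Agar diffusion assay in duplicate against the human bacterial pathogens; tetracycline as reference control.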

Staphylococcus aureus [2] = assay: Antimicrobial activity against Staphylococcus aureus at 50 ug/ml by agar diffusion assay; procedure, shortened: as §1
Pseudomonas aeruginosa [3] = assay: Antimicrobial activity against Pseudomonas aeruginosa at 75 ug/ml by agar diffusion assay; procedure, shortened: as §1
Pseudomonas aeruginosa [4] = assay: Antimicrobial activity against Pseudomonas aeruginosa at 25 ug/ml by agar diffusion assay; procedure, shortened: as §1
[5] = tested on: Radical scavenging activity; assay: Antioxidant activity assessed as DPPH free radical scavenging activity at 500 ug by spectrophotometer
Procedure, shortened: (§2)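 DPPH radical scavenging measured spectrophotometrically by Blois's method at 50, 500 and 1000 µg. Absorbance read at 517 nm. Percent scavenging is the absorbance decrease at 517 nm relative to the absorbance of DPPH solution without test compound. L-ascorbic acid as standard.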

Klebsiella pneumoniae [6] = assay: Antimicrobial activity against Klebsiella pneumoniae at 50 ug/ml by agar diffusion assay; procedure, shortened: as §1
Bacillus subtilis [7] = assay: Antimicrobial activity against Bacillus subtilis at 50 ug/ml by agar diffusion assay; procedure, shortened: as §1
Staphylococcus aureus [8] = assay: Antimicrobial activity against Staphylococcus aureus at 25 ug/ml by agar diffusion assay; procedure, shortened: as §1
[9] = tested on: Radical scavenging activity; assay: Antioxidant activity assessed as DPPH free radical scavenging activity at 50 ug by spectrophotometer; procedure, shortened: as §2
Staphylococcus aureus [10] = assay: Antimicrobial activity against Staphylococcus aureus at 75 ug/ml by agar diffusion assay; procedure, shortened: as §1
Staphylococcus aureus [11] = assay: Antimicrobial activity against Staphylococcus aureus at 100 ug/ml by agar diffusion assay; procedure, shortened: as §1
Bacillus subtilis [12] = assay: Antimicrobial activity against Bacillus subtilis at 25 ug/ml by agar diffusion assay; procedure, shortened: as §1
Macrophomina phaseolina = assay: Antifungal activity against Macrophomina phaseolina
Procedure, shortened: (§3)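 Agar diffusion assay in duplicate against the plant fungal pathogens; read-out as minimum inhibitory concentration (MIC); carbendazim as reference control.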

Bacillus subtilis [13] = assay: Antimicrobial activity against Bacillus subtilis at 75 ug/ml by agar diffusion assay; procedure, shortened: as §1
Klebsiella pneumoniae [14] = assay: Antimicrobial activity against Klebsiella pneumoniae at 75 ug/ml by agar diffusion assay; procedure, shortened: as §1
Klebsiella pneumoniae [15] = assay: Antimicrobial activity against Klebsiella pneumoniae at 25 ug/ml by agar diffusion assay; procedure, shortened: as §1
Bacillus subtilis [16] = assay: Antimicrobial activity against Bacillus subtilis at 100 ug/ml by agar diffusion assay; procedure, shortened: as §1
Pseudomonas aeruginosa [17] = assay: Antimicrobial activity against Pseudomonas aeruginosa at 50 ug/ml by agar diffusion assay; procedure, shortened: as §1
Fusarium oxysporum = assay: Antifungal activity against Fusarium oxysporum; procedure, shortened: as §3
[18] = tested on: Radical scavenging activity; assay: Antioxidant activity assessed as DPPH free radical scavenging activity at 1000 ug by spectrophotometer; procedure, shortened: as §2
Pseudomonas aeruginosa [19] = assay: Antimicrobial activity against Pseudomonas aeruginosa at 100 ug/ml by agar diffusion assay; procedure, shortened: as §1

COC(=O)[C@]12Cc3c([nH]c4ccccc34)[C@@H](c3ccc(C)cc3)N1[C@@H]1c3c(ccc4ccccc34)OC[C@@H]1C2
inhibition zone (IZ) (Klebsiella pneumoniae [1]): 21 mm | inhibition zone (IZ) (Staphylococcus aureus [2]): 12 mm | inhibition zone (IZ) (Pseudomonas aeruginosa [3]): 17 mm | inhibition zone (IZ) (Pseudomonas aeruginosa [4]): 8 mm | Activity [5]: 53% | inhibition zone (IZ) (Klebsiella pneumoniae [6]): 12 mm | inhibition zone (IZ) (Bacillus subtilis [7]): 14 mm | inhibition zone (IZ) (Staphylococcus aureus [8]): 9 mm | Activity [9]: 26% | inhibition zone (IZ) (Staphylococcus aureus [10]): 17 mm | inhibition zone (IZ) (Staphylococcus aureus [11]): 19 mm | inhibition zone (IZ) (Bacillus subtilis [12]): 9 mm | MIC (Macrophomina phaseolina): 30 µg/mL (≈ 58.3 µM) | inhibition zone (IZ) (Bacillus subtilis [13]): 16 mm | inhibition zone (IZ) (Klebsiella pneumoniae [14]): 17 mm | inhibition zone (IZ) (Klebsiella pneumoniae [15]): 9 mm | inhibition zone (IZ) (Bacillus subtilis [16]): 20 mm | inhibition zone (IZ) (Pseudomonas aeruginosa [17]): 14 mm | MIC (Fusarium oxysporum): 85 µg/mL (≈ 165 µM) | Activity [18]: 87% | inhibition zone (IZ) (Pseudomonas aeruginosa [19]): 20 mm

COC(=O)[C@@]1(Cc2c[nH]c3ccccc23)C[C@H]2COc3ccccc3[C@H]2N1
inhibition zone (IZ) (Klebsiella pneumoniae [1]): 23 mm | inhibition zone (IZ) (Staphylococcus aureus [2]): 15 mm | inhibition zone (IZ) (Pseudomonas aeruginosa [3]): 21 mm | inhibition zone (IZ) (Pseudomonas aeruginosa [4]): 10 mm | Activity [5]: 51% | inhibition zone (IZ) (Klebsiella pneumoniae [6]): 15 mm | inhibition zone (IZ) (Bacillus subtilis [7]): 15 mm | inhibition zone (IZ) (Staphylococcus aureus [8]): 10 mm | Activity [9]: 29% | inhibition zone (IZ) (Staphylococcus aureus [10]): 20 mm | inhibition zone (IZ) (Staphylococcus aureus [11]): 23 mm | inhibition zone (IZ) (Bacillus subtilis [12]): 11 mm | MIC (Macrophomina phaseolina): 60 µg/mL (≈ 166 µM) | inhibition zone (IZ) (Bacillus subtilis [13]): 20 mm | inhibition zone (IZ) (Klebsiella pneumoniae [14]): 21 mm | inhibition zone (IZ) (Klebsiella pneumoniae [15]): 11 mm | inhibition zone (IZ) (Bacillus subtilis [16]): 26 mm | inhibition zone (IZ) (Pseudomonas aeruginosa [17]): 15 mm | MIC (Fusarium oxysporum): 75 µg/mL (≈ 207 µM) | Activity [18]: 64% | inhibition zone (IZ) (Pseudomonas aeruginosa [19]): 23 mm

COC(=O)Nc1nc2ccccc2[nH]1 [CARBENDAZIM]
MIC (Macrophomina phaseolina): 15 µg/mL (≈ 78.5 µM) | MIC (Fusarium oxysporum): 20 µg/mL (≈ 105 µM)

CN(C)[C@@H]1C(O)=C(C(N)=O)C(=O)[C@@]2(O)C(O)=C3C(=O)c4c(O)cccc4[C@@](C)(O)[C@H]3C[C@@H]12 [TETRACYCLINE]
inhibition zone (IZ) (Klebsiella pneumoniae [1]): > 40 mm | inhibition zone (IZ) (Staphylococcus aureus [2]): 24 mm | inhibition zone (IZ) (Pseudomonas aeruginosa [3]): 28 mm | inhibition zone (IZ) (Pseudomonas aeruginosa [4]): 20 mm | inhibition zone (IZ) (Klebsiella pneumoniae [6]): 22 mm | inhibition zone (IZ) (Bacillus subtilis [7]): 24 mm | inhibition zone (IZ) (Staphylococcus aureus [8]): 22 mm | inhibition zone (IZ) (Staphylococcus aureus [10]): 29 mm | inhibition zone (IZ) (Staphylococcus aureus [11]): > 40 mm | inhibition zone (IZ) (Bacillus subtilis [12]): 15 mm | inhibition zone (IZ) (Bacillus subtilis [13]): 29 mm | inhibition zone (IZ) (Klebsiella pneumoniae [14]): 28 mm | inhibition zone (IZ) (Klebsiella pneumoniae [15]): 18 mm | inhibition zone (IZ) (Bacillus subtilis [16]): > 40 mm | inhibition zone (IZ) (Pseudomonas aeruginosa [17]): 26 mm | inhibition zone (IZ) (Pseudomonas aeruginosa [19]): > 40 mm

O=C1O[C@H]([C@@H](O)CO)C(O)=C1O
Activity [5]: 97% | Activity [9]: 95% | Activity [18]: 99%

COC(=O)[C@]12Cc3c([nH]c4ccccc34)[C@@H](c3cccc([N+](=O)[O-])c3)N1[C@@H]1c3c(ccc4ccccc34)OC[C@@H]1C2
inhibition zone (IZ) (Klebsiella pneumoniae [1]): 27 mm | inhibition zone (IZ) (Staphylococcus aureus [2]): 20 mm | inhibition zone (IZ) (Pseudomonas aeruginosa [3]): 24 mm | inhibition zone (IZ) (Pseudomonas aeruginosa [4]): 14 mm | Activity [5]: 53% | inhibition zone (IZ) (Klebsiella pneumoniae [6]): 18 mm | inhibition zone (IZ) (Bacillus subtilis [7]): 19 mm | inhibition zone (IZ) (Staphylococcus aureus [8]): 19 mm | Activity [9]: 30% | inhibition zone (IZ) (Staphylococcus aureus [10]): 24 mm | inhibition zone (IZ) (Staphylococcus aureus [11]): 28 mm | inhibition zone (IZ) (Bacillus subtilis [12]): 12 mm | MIC (Macrophomina phaseolina): 90 µg/mL (≈ 165 µM) | inhibition zone (IZ) (Bacillus subtilis [13]): 24 mm | inhibition zone (IZ) (Klebsiella pneumoniae [14]): 22 mm | inhibition zone (IZ) (Klebsiella pneumoniae [15]): 13 mm | inhibition zone (IZ) (Bacillus subtilis [16]): 29 mm | inhibition zone (IZ) (Pseudomonas aeruginosa [17]): 20 mm | MIC (Fusarium oxysporum): 35 µg/mL (≈ 64.2 µM) | Activity [18]: 67% | inhibition zone (IZ) (Pseudomonas aeruginosa [19]): 30 mm
